Test [1] has as its target T1, Sphingomyelin phosphodiesterase (Homo sapiens, UniProt P17405).
T1 sequence (P17405 whole entry): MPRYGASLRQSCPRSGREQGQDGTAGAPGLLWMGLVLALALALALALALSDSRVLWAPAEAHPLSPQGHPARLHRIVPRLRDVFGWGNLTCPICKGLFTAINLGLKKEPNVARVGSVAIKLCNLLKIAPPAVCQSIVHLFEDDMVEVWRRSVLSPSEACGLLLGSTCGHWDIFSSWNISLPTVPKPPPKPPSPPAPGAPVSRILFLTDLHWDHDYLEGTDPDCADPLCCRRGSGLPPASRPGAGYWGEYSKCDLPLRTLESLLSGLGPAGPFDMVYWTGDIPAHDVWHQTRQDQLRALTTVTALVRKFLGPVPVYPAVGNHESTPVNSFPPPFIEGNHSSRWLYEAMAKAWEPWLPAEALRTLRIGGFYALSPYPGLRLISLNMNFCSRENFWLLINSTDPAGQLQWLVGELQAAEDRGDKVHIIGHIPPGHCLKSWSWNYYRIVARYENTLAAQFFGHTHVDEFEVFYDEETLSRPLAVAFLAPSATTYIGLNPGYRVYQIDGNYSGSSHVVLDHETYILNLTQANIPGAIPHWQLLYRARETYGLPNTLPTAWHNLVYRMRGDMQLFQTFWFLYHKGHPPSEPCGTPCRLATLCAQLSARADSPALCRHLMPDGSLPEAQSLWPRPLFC
As to the kind of experiment: Inhibition of acid sphingomyelinase in human HuH7 cell lysate using NBD-sphingomyelin as substrate after 30 mins by TLC based fluorescence assay.

The target in test [2] is T2, Sphingomyelin phosphodiesterase 2 (Homo sapiens) (UniProt O60906).
T2 sequence (whole entry): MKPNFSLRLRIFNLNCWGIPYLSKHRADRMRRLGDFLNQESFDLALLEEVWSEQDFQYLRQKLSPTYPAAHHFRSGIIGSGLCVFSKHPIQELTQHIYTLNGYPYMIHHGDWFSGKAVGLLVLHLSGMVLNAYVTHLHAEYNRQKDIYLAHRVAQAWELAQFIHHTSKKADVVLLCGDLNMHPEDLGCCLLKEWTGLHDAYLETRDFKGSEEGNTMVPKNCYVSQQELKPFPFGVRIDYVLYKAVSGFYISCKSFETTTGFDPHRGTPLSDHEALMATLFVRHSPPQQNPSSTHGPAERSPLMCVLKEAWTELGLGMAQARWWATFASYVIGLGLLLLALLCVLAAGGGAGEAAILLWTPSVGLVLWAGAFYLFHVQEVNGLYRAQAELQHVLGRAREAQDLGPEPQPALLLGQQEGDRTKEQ
As to the kind of experiment: Inhibition of neutral sphingomyelinase (unknown origin) assessed as reduction in NBD-ceramide release at 100 uM by TLC based fluorescence assay.

Test [3] has as its system NIH3T3. As to the kind of experiment: Cytoprotective activity against UV-induced apoptosis in mouse NIH/3T3 cells assessed as necrotic cells preincubated for 20 hrs followed by UV irradiation for 5 mins and measured after 24 hrs by flow cytometric analysis. It counts as functional, cell-based. In a few lines:
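NIH3T3 cells grown in DMEM plus 10% FBS at 37 °C and 5% CO₂, seeded in 6-well plates and left overnight. Inhibitor (0–60 µM, DMSO solvent) added for 20 h. Medium replaced, then UV at peak 315 nm, 0.29 mW/cm² for 5 min. Cells kept with inhibitor 24 h more before flow cytometry by quadrant regions. Untreated, unirradiated cells served as control. Three independent experiments.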
A general note: Flow cytometry measures light scatter and fluorescence of single cells or particles in a stream.

For test [4], the target named is T3, Sphingomyelin phosphodiesterase (Bos taurus, UniProt Q0VD19).
T3 sequence (Q0VD19 whole entry): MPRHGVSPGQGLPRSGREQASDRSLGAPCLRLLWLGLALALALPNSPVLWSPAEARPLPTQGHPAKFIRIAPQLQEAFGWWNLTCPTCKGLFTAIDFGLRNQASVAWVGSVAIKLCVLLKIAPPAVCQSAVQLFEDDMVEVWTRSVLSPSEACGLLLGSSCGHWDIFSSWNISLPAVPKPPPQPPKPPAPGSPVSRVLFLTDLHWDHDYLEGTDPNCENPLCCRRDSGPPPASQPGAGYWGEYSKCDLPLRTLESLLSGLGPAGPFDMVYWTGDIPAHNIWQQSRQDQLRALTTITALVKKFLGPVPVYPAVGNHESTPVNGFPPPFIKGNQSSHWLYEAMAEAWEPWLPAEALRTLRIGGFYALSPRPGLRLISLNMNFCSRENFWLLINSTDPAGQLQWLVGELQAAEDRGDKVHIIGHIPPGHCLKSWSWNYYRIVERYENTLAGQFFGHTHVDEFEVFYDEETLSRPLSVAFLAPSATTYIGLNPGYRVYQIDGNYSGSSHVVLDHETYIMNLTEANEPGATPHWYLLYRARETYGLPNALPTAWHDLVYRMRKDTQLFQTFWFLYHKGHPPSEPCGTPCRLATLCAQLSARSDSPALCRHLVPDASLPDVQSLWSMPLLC
Put plainly: Inhibition of bovine brain-derived acidic sphingomyelinase.

The values that follow come from ChEMBL document CHEMBL4152204, “Discovery of N-hydroxy-3-alkoxybenzamides as direct acid sphingomyelinase inhibitors using a ligand-based pharmacophore model” (Eur J Med Chem, 2018).

By IC50 is commonly meant the concentration that gives 50% inhibition. Lower therefore signals greater potency.

Molecules are shown by their SMILES. Calls of active or inactive are those of the source. The calls are words filed in the database; no cut-off is given here.

In test [1], `CCCCCCCCOc1cc(C(=O)NO)ccc1OC` gave an IC50 of 16.1 µM.

Take `N#Cc1ccc(COc2cccc(C(=O)NO)c2)cc1`: it took 52.9 µM to reach half-maximal inhibition in test [1] (IC50).

`CCCCCCCCS(=O)(=O)OC[C@H]1OC(O)[C@H](OP(=O)(O)O)[C@@H](O)[C@@H]1OP(=O)(O)O` (stereo partly drawn): in test [1], the 50% inhibitory concentration (IC50) is 2.34 µM.

The compound `COc1ccc(/C=N/NC(=O)c2[nH]c3ccc(Cl)cc3c2-c2ccccc2)c(C(=O)O)c1OC` had an IC50 in test [1] of 14.1 µM.

The compound `COc1ccc(C(=O)NO)cc1OCc1ccc(Br)cc1` registered an IC50 in test [1] of 7.78 µM.

As for `CCCCCCCCCCCCS(=O)(=O)O[C@H]1OC(O)[C@H](OP(=O)(O)O)[C@@H](O)[C@@H]1OP(=O)(O)O` (stereo partly drawn), 0.44 µM corresponded to half-maximal inhibition in test [1] (IC50).

With `O=c1cc(-c2ccc3c(c2)OCCCO3)oc2c1ccc1ccccc12`, in test [1], the IC50 was 24.3 µM.

`CCN(CC)C(=O)/C=C/Cc1c(O)c(OC)cc2oc3cc(OC)cc(O)c3c(=O)c12` displayed an IC50 in test [1] of 4.89 to 5.07 µM.

The compound `COc1c(O)cc2oc3cc(O)c(CC=C(C)C)c(O)c3c(=O)c2c1C/C=C(\C)CCC=C(C)C` [COWANIN] returned an IC50 in test [1] of 19.2 µM.

Compound `CCCCCCCCCCOc1cccc(C(=O)NO)c1` registered an IC50 in test [1] of 1.42 µM. Further, in test [2], the inhibition entry was “inactive”.

In test [1], `CCCCCCCCCCOc1cc(C(=O)NCC(C)O)ccc1OC` (stereo not drawn) registered an IC50 of 85.2 µM.

The compound `CCCCCCCCOc1cccc(C(=O)NO)c1` registered an IC50 in test [1] of 17.4 µM.

Take `CC1=C(C(=O)Nc2ccccc2)C(c2ccc(Cl)cc2)n2c(s/c(=C/c3cccc(OCC(=O)O)c3)c2=O)=N1` (stereo not drawn): the IC50 in test [1] was determined as 25.1 µM.

Take `CCCCCCCCOC(=O)c1c(CSC(=N)N)n(C)c2cc(Br)c(OC(C)=O)cc12`: the IC50 in test [1] came to 31.6 µM.

`CCCCCCCCCCOc1cc(C(=O)NCCO)ccc1OC` gave an IC50 in test [1] of 71 µM.

For the compound `CCOc1ccc2oc(-c3cc(Br)cc4c3OCOC4)c(N)c(=O)c2c1`, in test [1], the IC50 turned out to be 3.5 µM.

Turning to `O=C(c1cc(-c2ccccc2)n(-c2ccc(Cl)cc2Cl)n1)N1CCOCC1`, in test [1], the IC50 turned out to be 28.2 µM.

In the case of `Cc1cc2[nH]c(=O)c(=O)[nH]c2cc1S(=O)(=O)N1CCN(c2cccc(Cl)c2)CC1`, the IC50 in test [1] worked out at 20 µM.

As to `CC(C)N1C(=N)/C(=C\c2nc(=O)c3ccccc3[nH]2)c2ccccc21`, the IC50 in test [1] amounted to 31.6 µM.

The compound `CCNC(=O)/C=C/Cc1c(O)c(OC)cc2oc3cc(OC)cc(O)c3c(=O)c12` registered an IC50 in test [1] of 4.89 to 5.07 µM.

Compound `O=C(NO)c1cccc(OCc2ccccc2)c1` returned an IC50 in test [1] of 60.4 µM.

In test [1], `CCCCCCCCCC(OP(=O)(O)O)OP(=O)(O)O` gave a 50% inhibitory concentration (IC50) of 0.3 µM.

As to `O=C(NO)c1cccc(OCc2ccc(Br)cc2)c1`, in test [1], it took 19.4 µM to reach half-maximal inhibition (IC50).

Regarding `Cc1c(C(=O)Nc2cccc(C(F)(F)F)c2)oc2ccc(S(=O)(=O)N3CCOCC3)cc12`, in test [1], the IC50 stood at 22.4 µM.

In test [1], `Cc1cc2[nH]c(=O)c(=O)[nH]c2cc1S(=O)(=O)N1CCN(c2cccc(C(F)(F)F)c2)CC1` had a 50% inhibitory concentration (IC50) of 20 µM.

As for `CN(C)CCC=C1c2ccccc2CCc2ccccc21`, the Activity result in test [3] was “Dose-dependent effect”.

On to `CCCCCCCC(OP(=O)(O)O)OP(=O)(O)O`, for which, in test [1], the IC50 was 0.35 µM.

Compound `COc1cc(/C=C2/SC(=S)N(Nc3ncc(C(F)(F)F)cc3Cl)C2=O)cc(OC)c1OC` had an IC50 in test [1] of 28.2 µM.

Consider `COc1c(O)cc2oc3cc(O)c(CC=C(C)C)c(O)c3c(=O)c2c1CC=C(C)C` [MANGOSTIN], for which the IC50 in test [1] amounted to 24.7 µM; in test [4] it was 14.1 µM.

With `O=P(O)(O)O[C@H]1[C@H](O)[C@@H](OP(=O)(O)O)[C@H](O)[C@@H](OP(=O)(O)O)[C@H]1O`, it took 26.7 µM to reach half-maximal inhibition in test [1] (IC50).

The compound `CCCCc1oc2ccccc2c1C(=O)c1cc(I)c(OCCN(CC)CC)cc1I` yielded an IC50 in test [1] of 39.8 µM.

Regarding `CCCCCCCC1Cc2cc(O)c(C(=O)O)c(O)c2C(C)O1` (stereo not drawn), 68.7 µM corresponded to half-maximal inhibition in test [1] (IC50).

In test [1], `COc1ccc(C(=O)NO)cc1OCc1ccccc1` showed an IC50 of 10.5 µM.

Regarding `CCCCCCCCCCOc1cc(C(=O)NO)ccc1O`, in test [1], the IC50 was determined as 17.4 µM.

As to `COc1ccc(COc2cccc(C(=O)NO)c2)cc1`, the IC50 in test [1] came to 42.7 µM.

As to `CCCCCCCCCCCCOc1cc(C(=O)NO)ccc1OC`, the midpoint of inhibition in test [1], the IC50, lay at 18.6 µM.
